Reference: ChEMBL document CHEMBL3864121, “Development of ebsulfur analogues as potent antibacterials against methicillin-resistant Staphylococcus aureus” (Bioorg Med Chem, 2016)
Values after ≈ are worked out from the molar mass of the structure shown.

Each compound was assayed on Staphylococcus aureus (assay: Antibacterial activity against methicillin-sensitive Staphylococcus aureus ATCC 6538 measured after overnight incubation by broth double-dilution method).
Type: functional
How it was run: (§1)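 MIC by broth double-dilution in liquid Mueller-Hinton medium. Values are reported in µg/mL.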
`NCC[C@H](O)C(=O)N[C@@H]1C[C@H](N)[C@@H](O[C@H]2O[C@H](CN)[C@@H](O)[C@H](O)[C@H]2O)[C@H](O)[C@H]1O[C@H]1O[C@H](CO)[C@@H](O)[C@H](N)[C@H]1O` [AMIKACIN] was tested, and the MIC was 2 µg/mL (≈ 3.42 µM).

The compounds below were run on Staphylococcus aureus (assay: Antibacterial activity against methicillin-sensitive Staphylococcus aureus ATCC 25923 measured after overnight incubation by broth double-dilution method).
Type: functional
How it was run: as §1
In the case of `NCC[C@H](O)C(=O)N[C@@H]1C[C@H](N)[C@@H](O[C@H]2O[C@H](CN)[C@@H](O)[C@H](O)[C@H]2O)[C@H](O)[C@H]1O[C@H]1O[C@H](CO)[C@@H](O)[C@H](N)[C@H]1O` [AMIKACIN], the MIC was no more than 0.25 µg/mL.

These compounds were tested on Staphylococcus aureus (assay: Antibacterial activity against methicillin-sensitive Staphylococcus aureus ATCC 29213 measured after overnight incubation by broth double-dilution method).
Type: functional
How it was run: as §1
With `NCC[C@H](O)C(=O)N[C@@H]1C[C@H](N)[C@@H](O[C@H]2O[C@H](CN)[C@@H](O)[C@H](O)[C@H]2O)[C@H](O)[C@H]1O[C@H]1O[C@H](CO)[C@@H](O)[C@H](N)[C@H]1O` [AMIKACIN] the MIC was 62.5 µg/mL (≈ 107 µM).

These compounds were tested on Staphylococcus aureus (assay: Antibacterial activity against methicillin-resistant Staphylococcus aureus ATCC 33591 measured after overnight incubation by broth double-dilution method).
Type: functional
How it was run: as §1
With `NCC[C@H](O)C(=O)N[C@@H]1C[C@H](N)[C@@H](O[C@H]2O[C@H](CN)[C@@H](O)[C@H](O)[C@H]2O)[C@H](O)[C@H]1O[C@H]1O[C@H](CO)[C@@H](O)[C@H](N)[C@H]1O` [AMIKACIN] the MIC was 31.3 µg/mL (≈ 53.4 µM).

These compounds were tested on Staphylococcus aureus (assay: Antibacterial activity against methicillin-resistant Staphylococcus aureus 1 measured after overnight incubation by broth double-dilution method).
Type: functional
How it was run: as §1
In the case of `NCC[C@H](O)C(=O)N[C@@H]1C[C@H](N)[C@@H](O[C@H]2O[C@H](CN)[C@@H](O)[C@H](O)[C@H]2O)[C@H](O)[C@H]1O[C@H]1O[C@H](CO)[C@@H](O)[C@H](N)[C@H]1O` [AMIKACIN], the MIC was 31.3 µg/mL (≈ 53.4 µM).

Each compound was assayed on Staphylococcus aureus (assay: Antibacterial activity against methicillin-resistant Staphylococcus aureus 2 measured after overnight incubation by broth double-dilution method).
Type: functional
How it was run: as §1
`NCC[C@H](O)C(=O)N[C@@H]1C[C@H](N)[C@@H](O[C@H]2O[C@H](CN)[C@@H](O)[C@H](O)[C@H]2O)[C@H](O)[C@H]1O[C@H]1O[C@H](CO)[C@@H](O)[C@H](N)[C@H]1O` [AMIKACIN] showed an MIC of 3.9 µg/mL (≈ 6.66 µM).

Each compound was assayed on Staphylococcus aureus (assay: Antibacterial activity against methicillin-resistant Staphylococcus aureus BRS3 measured after overnight incubation by broth double-dilution method).
Type: functional
How it was run: as §1
Compound `NCC[C@H](O)C(=O)N[C@@H]1C[C@H](N)[C@@H](O[C@H]2O[C@H](CN)[C@@H](O)[C@H](O)[C@H]2O)[C@H](O)[C@H]1O[C@H]1O[C@H](CO)[C@@H](O)[C@H](N)[C@H]1O` [AMIKACIN] has an MIC of 62.5 µg/mL (≈ 107 µM).

The compounds below were run on Staphylococcus aureus (assay: Antibacterial activity against methicillin-resistant Staphylococcus aureus C1 measured after overnight incubation by broth double-dilution method).
Type: functional
How it was run: as §1
Work on `NCC[C@H](O)C(=O)N[C@@H]1C[C@H](N)[C@@H](O[C@H]2O[C@H](CN)[C@@H](O)[C@H](O)[C@H]2O)[C@H](O)[C@H]1O[C@H]1O[C@H](CO)[C@@H](O)[C@H](N)[C@H]1O` [AMIKACIN] yielded an MIC of 2 µg/mL (≈ 3.42 µM).

What follows are compounds tested on Staphylococcus aureus (assay: Antibacterial activity against methicillin-resistant Staphylococcus aureus C2 measured after overnight incubation by broth double-dilution method).
Type: functional
How it was run: as §1
`NCC[C@H](O)C(=O)N[C@@H]1C[C@H](N)[C@@H](O[C@H]2O[C@H](CN)[C@@H](O)[C@H](O)[C@H]2O)[C@H](O)[C@H]1O[C@H]1O[C@H](CO)[C@@H](O)[C@H](N)[C@H]1O` [AMIKACIN] gave an MIC of 2 µg/mL (≈ 3.42 µM).

What follows are compounds tested on Staphylococcus aureus (assay: Antibacterial activity against methicillin-resistant Staphylococcus aureus C7 measured after overnight incubation by broth double-dilution method).
Type: functional
How it was run: as §1
In the case of `NCC[C@H](O)C(=O)N[C@@H]1C[C@H](N)[C@@H](O[C@H]2O[C@H](CN)[C@@H](O)[C@H](O)[C@H]2O)[C@H](O)[C@H]1O[C@H]1O[C@H](CO)[C@@H](O)[C@H](N)[C@H]1O` [AMIKACIN], the MIC was 7.8 µg/mL (≈ 13.3 µM).

What follows are compounds tested on Staphylococcus aureus (assay: Antibacterial activity against methicillin-resistant Staphylococcus aureus C14 measured after overnight incubation by broth double-dilution method).
Type: functional
How it was run: as §1
`NCC[C@H](O)C(=O)N[C@@H]1C[C@H](N)[C@@H](O[C@H]2O[C@H](CN)[C@@H](O)[C@H](O)[C@H]2O)[C@H](O)[C@H]1O[C@H]1O[C@H](CO)[C@@H](O)[C@H](N)[C@H]1O` [AMIKACIN] gave an MIC of 31.3 µg/mL (≈ 53.4 µM).

What follows are compounds tested on Staphylococcus aureus (assay: Antibacterial activity against methicillin-resistant Staphylococcus aureus C16 measured after overnight incubation by broth double-dilution method).
Type: functional
How it was run: as §1
`NCC[C@H](O)C(=O)N[C@@H]1C[C@H](N)[C@@H](O[C@H]2O[C@H](CN)[C@@H](O)[C@H](O)[C@H]2O)[C@H](O)[C@H]1O[C@H]1O[C@H](CO)[C@@H](O)[C@H](N)[C@H]1O` [AMIKACIN] was tested, and the MIC was 31.3 µg/mL (≈ 53.4 µM).

The compounds below were run on Staphylococcus aureus (assay: Antibacterial activity against methicillin-resistant Staphylococcus aureus C19 measured after overnight incubation by broth double-dilution method).
Type: functional
How it was run: as §1
`NCC[C@H](O)C(=O)N[C@@H]1C[C@H](N)[C@@H](O[C@H]2O[C@H](CN)[C@@H](O)[C@H](O)[C@H]2O)[C@H](O)[C@H]1O[C@H]1O[C@H](CO)[C@@H](O)[C@H](N)[C@H]1O` [AMIKACIN] was tested, and the MIC was 3.9 µg/mL (≈ 6.66 µM).

What follows are compounds tested on Staphylococcus aureus (assay: Antibacterial activity against methicillin-resistant Staphylococcus aureus G1 measured after overnight incubation by broth double-dilution method).
Type: functional
How it was run: as §1
Compound `NCC[C@H](O)C(=O)N[C@@H]1C[C@H](N)[C@@H](O[C@H]2O[C@H](CN)[C@@H](O)[C@H](O)[C@H]2O)[C@H](O)[C@H]1O[C@H]1O[C@H](CO)[C@@H](O)[C@H](N)[C@H]1O` [AMIKACIN] has an MIC of 31.3 µg/mL (≈ 53.4 µM).

The compounds below were run on Staphylococcus aureus (assay: Antibacterial activity against methicillin-resistant Staphylococcus aureus G6 measured after overnight incubation by broth double-dilution method).
Type: functional
How it was run: as §1
`NCC[C@H](O)C(=O)N[C@@H]1C[C@H](N)[C@@H](O[C@H]2O[C@H](CN)[C@@H](O)[C@H](O)[C@H]2O)[C@H](O)[C@H]1O[C@H]1O[C@H](CO)[C@@H](O)[C@H](N)[C@H]1O` [AMIKACIN] showed an MIC of 15.6 µg/mL (≈ 26.6 µM).

The compounds below were run on Staphylococcus aureus (assay: Antibacterial activity against methicillin-resistant Staphylococcus aureus G12 measured after overnight incubation by broth double-dilution method).
Type: functional
How it was run: as §1
With `NCC[C@H](O)C(=O)N[C@@H]1C[C@H](N)[C@@H](O[C@H]2O[C@H](CN)[C@@H](O)[C@H](O)[C@H]2O)[C@H](O)[C@H]1O[C@H]1O[C@H](CO)[C@@H](O)[C@H](N)[C@H]1O` [AMIKACIN] the MIC was 15.6 µg/mL (≈ 26.6 µM).

The compounds below were run on Staphylococcus aureus (assay: Antibacterial activity against methicillin-resistant Staphylococcus aureus G14 measured after overnight incubation by broth double-dilution method).
Type: functional
How it was run: as §1
In the case of `NCC[C@H](O)C(=O)N[C@@H]1C[C@H](N)[C@@H](O[C@H]2O[C@H](CN)[C@@H](O)[C@H](O)[C@H]2O)[C@H](O)[C@H]1O[C@H]1O[C@H](CO)[C@@H](O)[C@H](N)[C@H]1O` [AMIKACIN], the MIC was 31.3 µg/mL (≈ 53.4 µM).

The compounds below were run on Staphylococcus aureus (assay: Antibacterial activity against methicillin-resistant Staphylococcus aureus NRS4 measured after overnight incubation by broth double-dilution method).
Type: functional
How it was run: as §1
`NCC[C@H](O)C(=O)N[C@@H]1C[C@H](N)[C@@H](O[C@H]2O[C@H](CN)[C@@H](O)[C@H](O)[C@H]2O)[C@H](O)[C@H]1O[C@H]1O[C@H](CO)[C@@H](O)[C@H](N)[C@H]1O` [AMIKACIN] showed an MIC of 31.3 µg/mL (≈ 53.4 µM).

The compounds below were run on Staphylococcus aureus (assay: Antibacterial activity against methicillin-resistant Staphylococcus aureus NRS51 measured after overnight incubation by broth double-dilution method).
Type: functional
How it was run: as §1
For `NCC[C@H](O)C(=O)N[C@@H]1C[C@H](N)[C@@H](O[C@H]2O[C@H](CN)[C@@H](O)[C@H](O)[C@H]2O)[C@H](O)[C@H]1O[C@H]1O[C@H](CO)[C@@H](O)[C@H](N)[C@H]1O` [AMIKACIN], the MIC was 15.6 µg/mL (≈ 26.6 µM).

The compounds below were run on Staphylococcus aureus (assay: Antibacterial activity against methicillin-resistant Staphylococcus aureus NRS77 measured after overnight incubation by broth double-dilution method).
Type: functional
How it was run: as §1
For `NCC[C@H](O)C(=O)N[C@@H]1C[C@H](N)[C@@H](O[C@H]2O[C@H](CN)[C@@H](O)[C@H](O)[C@H]2O)[C@H](O)[C@H]1O[C@H]1O[C@H](CO)[C@@H](O)[C@H](N)[C@H]1O` [AMIKACIN], the MIC was 0.5 µg/mL (≈ 0.854 µM).

These compounds were tested on Staphylococcus aureus (assay: Antibacterial activity against methicillin-resistant Staphylococcus aureus S14 measured after overnight incubation by broth double-dilution method).
Type: functional
How it was run: as §1
`NCC[C@H](O)C(=O)N[C@@H]1C[C@H](N)[C@@H](O[C@H]2O[C@H](CN)[C@@H](O)[C@H](O)[C@H]2O)[C@H](O)[C@H]1O[C@H]1O[C@H](CO)[C@@H](O)[C@H](N)[C@H]1O` [AMIKACIN] gave an MIC of 7.8 µg/mL (≈ 13.3 µM).

Each compound was assayed on Staphylococcus aureus (assay: Antibacterial activity against methicillin-resistant Staphylococcus aureus S17 measured after overnight incubation by broth double-dilution method).
Type: functional
How it was run: as §1
`NCC[C@H](O)C(=O)N[C@@H]1C[C@H](N)[C@@H](O[C@H]2O[C@H](CN)[C@@H](O)[C@H](O)[C@H]2O)[C@H](O)[C@H]1O[C@H]1O[C@H](CO)[C@@H](O)[C@H](N)[C@H]1O` [AMIKACIN] gave an MIC of 31.3 µg/mL (≈ 53.4 µM).
